Results pooled from the literature.
Lines come from different studies, so protocols differ.
Target: Casein kinase I isoform gamma-3 (CSNK1G3, Homo sapiens, UniProt Q9Y6M4)

SMILES	observed	mode	technique	concentration	quantity	value
COc1cc2ncnc(Nc3ccc(Oc4ccccc4)cc3C)c2cc1OC	enzyme activity	inhibitor	–	1 µM	inhibition	4%
C[C@@H]1CCN(C(=O)CC#N)C[C@@H]1N(C)c1ncnc2[nH]ccc12	cell-free assay	inhibitor	–	0.5 µM	remaining signal	101%
CNC(=O)Nc1ccc2c(c1)CC[C@@]21OC(=O)N(CC(=O)N(Cc2ccc(F)cc2)[C@@H](C)C(F)(F)F)C1=O	cell-free assay	–	competition with immobilised ligand	1 µM	remaining binding	84%
O=C1NC(=O)c2cc(Nc3ccc(F)cc3)c(Nc3ccc(F)cc3)cc21	cell-free assay	–	–	0.5 µM	remaining signal	90.7%
CCN1CCC2(CC1)NC(=O)c1c(c3ccc(Cl)c(Cl)c3n1C)C2C#N (racemic)	thermal stability	–	DSF	10 µM	ΔTm	0.8 °C
CNC(=O)c1cc(Oc2ccc(NC(=O)Nc3ccc(Cl)c(C(F)(F)F)c3)cc2)ccn1	enzyme activity	inhibitor	–	0.3 µM	inhibition	-4%
CCC1(CC)NC(=O)c2c(c3ccc(Cl)c(Cl)c3n2C)C1C#N (centres unmarked)	thermal stability	–	DSF	10 µM	ΔTm	0 °C
O=S(=O)(NC1CCC(c2cc(F)ccc2F)(S(=O)(=O)c2ccc(Cl)cc2)CC1)C(F)(F)F (centres unmarked)	cell-free assay	–	competition with immobilised ligand	1 µM	remaining binding	83%
CCOc1cc(-c2nncn2C)ccc1Nc1ncc2cc(C)nc(NCC(C)(C)C)c2n1	enzyme activity	inhibitor	FRET	1 µM	inhibition	< 15%
CC(C)CC(=O)N1CCc2nc(-c3ccc(Br)cc3)nc(N(C)Cc3ccccc3)c2C1	cell-free assay	–	competition with immobilised ligand	0.1 µM	remaining binding	100%
Cn1c2c(c3ccc(Cl)c(Cl)c31)C(C#N)C1(CCN(C(=O)OC(C)(C)C)CC1)NC2=O (racemic)	thermal stability	–	DSF	10 µM	ΔTm	-0.1 °C
O=C(O)[C@@H]1[C@@H](Cn2nnc3ccccc3c2=O)CC[C@H]1C(=O)c1ccc(OCCC2CCOCC2)cc1	cell-free assay	–	competition with immobilised ligand	1 µM	remaining binding	100%
COc1cc2ncnc(Nc3ccc(F)c(Cl)c3)c2cc1OCCCN1CCOCC1	cell-free assay	–	–	0.5 µM	remaining signal	103%
CCCS(=O)(=O)Nc1ccc(F)c(C(=O)c2c[nH]c3ncc(-c4ccc(Cl)cc4)cc23)c1F	enzyme activity	inhibitor	–	1 µM	inhibition	< 10%
CS(=O)(=O)c1cc(C2(NC(=O)c3cncc4c3cnn4-c3ccc(F)cc3)CC2)ccn1	cell-free assay	–	competition with immobilised ligand	1 µM	remaining binding	100%
Cc1ccc(NC(=O)c2ccc(C)c(C(F)(F)F)c2)cc1C#Cc1nn(C2CCC(O)CC2)c2ncnc(N)c12 (centres unmarked)	cell-free assay	–	–	10 µM	remaining signal	103%
CC(C)(C)c1nc(-c2cccc(NS(=O)(=O)c3c(F)cccc3F)c2F)c(-c2ccnc(N)n2)s1	enzyme activity	inhibitor	radiometric	1 µM	remaining activity	91%
COc1ccc2c(O[C@@H]3C[C@H]4C(=O)N[C@]5(C(=O)O)CC5/C=C\CCCCC[C@H](NC(=O)OC5CCCC5)C(=O)N4C3)cc(-c3csc(NC(=O)C(C)C)n3)nc2c1C (some centres unmarked)	cell-free assay	–	competition with immobilised ligand	1 µM	remaining binding	100%
COc1cc(Cl)c(C(=O)N[C@@H](CN[C@H]2CC[C@@H](N)CC2)Cc2ccc(C#N)cc2)cc1-c1ccc(CN[C@H](C)c2ccc(C)cc2)o1	enzyme activity	inhibitor	–	1 µM	remaining activity	96%
COc1cc2c(Nc3ccc(Br)cc3F)ncnc2cc1OCC1CCN(C)CC1	cell-free assay	–	–	0.5 µM	remaining signal	98.1%
Cn1c2c(c3ccc(Cl)c(Cl)c31)C(C#N)C1(CCNCC1)NC2=O (racemic)	thermal stability	–	DSF	10 µM	ΔTm	2.9 °C
Cc1sc(C(=O)NC2COC2)cc1-n1cc(NC(=O)Nc2c(F)cccc2Cl)cn1	enzyme activity	inhibitor	–	10 µM	remaining activity	91.3%
Cc1ccc(Nc2nccc(N(C)c3ccc4c(C)n(C)nc4c3)n2)cc1S(N)(=O)=O	enzyme activity	inhibitor	–	0.3 µM	inhibition	-8%
Cn1c2c(c3ccc(Cl)c(Cl)c31)C(C#N)C(C)(C)NC2=O (centres unmarked)	thermal stability	–	DSF	10 µM	ΔTm	0.5 °C
NS(=O)(=O)c1cc(NC(=O)Cc2ccccc2)ccc1Oc1cccc(Cl)c1	cell-free assay	–	competition with immobilised ligand	1 µM	remaining binding	74%
Cc1cc(NC(=O)c2cccc3cc(-c4cccc5[nH]nc(N)c45)ccc23)ccc1F	enzyme activity	inhibitor	–	0.1 µM	activity vs control	107%
CN(c1nccc(-c2cnn3ncccc23)n1)C1CC1	binding	–	–	1 µM	remaining binding	100%
Cn1c2c(Cl)c(Cl)ccc2c2cc[nH]c(=O)c21	thermal stability	–	DSF	10 µM	ΔTm	-0.2 °C
C[C@@]1(Cc2ccc(C#N)cc2)C(=O)N(c2cc(Cl)cc(Cl)c2)c2ncc(C(=O)NC3(c4nc(C5CCC5)no4)CC3)n21	cell-free assay	–	competition with immobilised ligand	1 µM	remaining binding	100%
